Compounds with a hit are over-represented: about 1.7% of the library has one in this group of screens.
PGC1a acetyl inh: PGC1a acetylation modulation, inhibitor mode | U2OS PGC1a acetylation, AlphaScreen anti-acetyl-lysine; with virally co-expressed GCN5 acetyltransferase | inhibition, % at 15.6 µM | 350,000 compounds, 0.17% hits | AID 651687;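 active means every replicate shows inhibition of at least 40%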
miR-122 sensor: inhibitors of miR-122 in Huh7 cells; Huh7 miR-122 Renilla luciferase sensor, 48 h; neutral wells = 0, positive control = 100; activation (reporter increase), % at 12.5 µM; 340,000 compounds, 0.3% hits;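 active means mean replicate activation score at least 90 and every replicate individually at or above 90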;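 further: higher luciferase means less miR-122 activity so hits act as miR-122 inhibitors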
ARNT-TACC3 inh: disruptors of human ARNT/TACC3 interaction | 390,000 compounds, 0.66% hits | Q9Y6A5 | inhibition, % at 9.99 µM | AlphaScreen His-ARNT PAS-B/GST-TACC3 binding, luminescence; TACC3 fragment carries E629A point mutation;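 active means mean inhibition of replicates at least 50% and at least half of replicates each reaching 50%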
CAL PDZ FP-1: inhibitors of human CAL PDZ peptide binding; Q9HD26; purified CAL PDZ, TMR-peptide fluorescence polarization, 1 h; inhibition, % at 20 µM; 330,000 compounds, 0.02% hits; AID 504414;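 active means highest replicate inhibition of at least 40%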
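Material: tagged CAL PDZ protein CerCALP, purified; buffer or medium: sodium phosphate/NaCl buffer pH 7.4 with TCEP, IgG, Thesit; also added: fluorescent TMR peptide probe; schedule: 1 h incubation at room temperature before polarization reading; technique: fluorescence polarization from S- and P-plane intensities, G-factor corrected; control set: unlabelled peptide and DMSO controls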
F508del corr: CFTR F508del correction in bronchial cells; activity (quench increase), % at 7.58 µM; 350,000 compounds, 0.36% hits; CFBE cells, YFP halide quenching; stimulated with forskolin plus potentiator P3; % fluorescence drop versus neutral controls; AID 720511;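 active means mean added fluorescence quench of at least 8% versus neutral control, with both replicates also reaching 8%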;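 further: cells transiently co-express mutant CFTR-F508del with the halide-sensitive YFP; corrector assay measuring rescue of mutant channel to the surface after 24 h compound exposure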
CAL PDZ FP-2: inhibitors of human CAL PDZ peptide binding | Q9HD26 | purified CAL PDZ, TMR-peptide fluorescence polarization, 1 h | inhibition, % at 24.9 µM | 300,000 compounds, 0.92% hits | AID 602252;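 active means mean inhibition of at least 30% with at least half of replicates also reaching 30%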
Numbers stand for hits; n = inactive; x = no result given; + = active, no number; ! = a repeat was not active.

SMILES | PGC1a acetyl inh | miR-122 sensor | ARNT-TACC3 inh | CAL PDZ FP-1 | F508del corr | CAL PDZ FP-2
Cc1noc(C)c1NC(=O)Nc1cccc2c1O[C@H](CN(C)Cc1ccccc1)[C@@H](C)CN([C@@H](C)CO)C2=O | x | n | n | x | n | x
CN1C(=O)c2cc(NC(=O)Cc3ccccc3)ccc2OC[C@H]2O[C@H](CC(=O)NCC3CC3)CC[C@@H]21 | n | n | n | x | n | x
C=CCN1C(=O)/C(=C\C=C2\N(C)c3ccccc3C2(C)C)SC1=S | x | x | x | n | n | n
COc1ccc(C(CC(=O)Nc2ccc(C)cn2)N2Cc3ccccc3C2=O)cc1 (stereo not given) | n | n | 34.6 | n | n | n
CN(C)c1ccc(N=Cc2cccn2C)cc1 | x | n | 60.2 | n | n | n
CCOC(=O)c1cc(S(=O)(=O)NCc2ccco2)cn1C | n | n | n | n | n | n
CCOc1cccc(-c2c(C(=O)N/N=C(\C)c3ccccn3)nnn2-c2nonc2N)c1 | n | n | 92 | n | n | n
CCNC(=O)Nc1ccc2c(c1)C(=O)N(C)[C@@H]1CC[C@H](CC(=O)N[C@H](C)c3ccccc3)O[C@@H]1CO2 | x | x | n | x | x | x
CCCC#Cc1ccc([C@@H]2[C@H](CO)N3CCCCN(C(=O)NC4CCCC4)C[C@@H]23)cc1 | n | n | n | x | n | x
Cc1[nH]n(-c2ccccc2)c(=O)c1C(C[N+](=O)[O-])c1ccc(F)cc1 (stereo not given) | x | x | n | n | x | n
COc1ccc(S(=O)(=O)N2CCCCC2)cc1NC(=O)C1CC1 | n | n | x | n | n | 32
OC[C@H]1[C@@H](c2ccc(C#CC3CC3)cc2)[C@@H]2CN(CCC(F)(F)F)CCCCN12 | n | n | n | x | n | x
O=C(NC(=S)NNC(=O)c1ccccc1O)c1cccc([N+](=O)[O-])c1 | x | n | 77 | n | n | n
Cc1ccc(S(=O)(=O)Nc2cccc3c2O[C@@H](CN(C)Cc2ccc(-c4ccccc4)cc2)[C@H](C)CN([C@@H](C)CO)C3=O)cc1 | n | n | n | x | n | x
COc1ccccc1N1CCN(Cc2cc(Br)c(O)c3ncccc23)CC1 | n | n | x | n | n | x
C[C@@H]1CCCCO[C@H](CN(C)Cc2ccncc2)[C@H](C)CN([C@H](C)CO)C(=O)c2cc(NS(=O)(=O)c3cn(C)cn3)ccc2O1 | n | n | n | x | n | x
C[C@@H]1CN([C@@H](C)CO)C(=O)c2cc(Br)cnc2O[C@@H]1CN(C)C(=O)C1CCOCC1 | n | n | n | x | n | x
COc1ccccc1NC(=O)Cn1c([N+](=O)[O-])cnc1C | n | n | n | n | n | 64
O=S(=O)(O)c1cc(Cl)cc(N=Nc2ccc(O)cc2O)c1O | x | x | 63 | n | x | n
CCC(=O)N(C1=C(NC)C(=O)c2ccccc2C1=O)C(C)C | x | x | n | n | n | n
COc1ccc(CNc2ccc(-c3ccc(OC)cc3)nn2)cc1 | n | x | n | n | x | n
CSc1ccc2c(c1)N(CCC1CCCCN1C)c1ccccc1S2 (stereo not given) | n | n | 58! | n | n | n
CCCC(=O)NC(c1ccc(Cl)cc1)c1ccc2cccnc2c1O (stereo not given) | n | n | n | n | 15 | n
O=C(C[C@@H]1C[C@H]2c3cc(NC(=O)Nc4ccccc4F)ccc3O[C@H]2[C@H](CO)O1)NCc1ccc(Oc2ccccc2)cc1 | n | n | n | x | n | x
COc1cc(/C=N/NC(=O)CSc2ccccn2)ccc1O | x | x | n | n | n | 43.8
SMILES | PGC1a acetyl inh | miR-122 sensor | ARNT-TACC3 inh | CAL PDZ FP-1 | F508del corr | CAL PDZ FP-2
CN1C(=O)c2cc(NC(=O)C3CCCCC3)ccc2OC[C@@H]2O[C@@H](CC(=O)NCc3ccccc3F)CC[C@@H]21 | n | n | n | x | n | x
CN1C(=O)/C(=C\c2ccc(OC(=O)c3ccco3)cc2)SC1=S | x | n | x | n | n | 57
CCOc1ccc(C(=O)OC(C)C(=O)N2CCN(Cc3ccccc3)CC2)cc1 (stereo not given) | n | n | n | n | n | x
Cc1noc(C)c1NC(=O)Nc1ccc2c(c1)C(=O)N([C@@H](C)CO)C[C@@H](C)[C@@H](CN(C)Cc1ccccc1)O2 | x | n | n | x | n | x
Oc1ccc(C=Nc2ccc(N3CCOCC3)cc2)c(O)c1 | 64 | n | x | n | x | n
C[C@@H]1CN([C@H](C)CO)C(=O)c2cccc(NS(=O)(=O)c3cn(C)cn3)c2O[C@H]1CN(C)Cc1ccc2c(c1)OCO2 | n | n | n | x | n | x
O=C(Nc1ccccc1N1CCOCC1)c1ccc(Cl)c(S(=O)(=O)NCc2ccco2)c1 | x | x | n | n | n | 90.5
CCSc1nnc(NC(=O)CCNC(=O)c2ccccc2Cl)s1 | n | n | n | n | n | 115
O=C(NNC(=O)C12CC3CC(CC(C3)C1)C2)c1ccccn1 | n | n | 75.1 | n | n | x
CCN(CC(=O)Nc1cccc(OC)c1)CC(=O)Nc1cccc2ccccc12 | n | n | n | n | n | n
C[C@@H]1CCCCO[C@H](CN(C)CC2CC2)[C@H](C)CN([C@@H](C)CO)C(=O)c2cc(NS(=O)(=O)c3cccs3)ccc2O1 | n | x | x | x | n | x
CC(C)=C1C(=O)NN(c2ccc(C)c(Cl)c2)C1=O | n | n | n | n | n | n
Nc1ccc(S(=O)(=O)Nc2cnc3ccccc3n2)cc1 | n | n | n | n | 11! | n
CCn1ncc(Br)c1C(=O)Nc1cccc(F)c1 | n | x | n | n | n | 33
O=C(CSc1nncs1)Nc1nnc(-c2ccccc2)o1 | x | n | 54 | n | n | n
O=C(NCc1ccccc1)c1ccc(/C=N/O)nc1 | x | n | n | n | x | n
C/C(=N\NC(=O)c1cc(-c2cccs2)nc2ccccc12)c1ccccn1 | n | 151 | 73 | n | 12 | n
O=C(NCC1CCCN(Cc2cccc(F)c2)C1)c1cccc2ccccc12 (stereo not given) | n | n | n | n | n | 68
CC(=O)N(/C=C1\SC(=S)N(c2ccccc2)C1=O)c1ccccc1 | n | n | n | n | n | 34.9
OCCNc1nc(Nc2ccccc2Oc2ccccc2)nc(N2CCCC2)n1 | x | x | 22.9 | n | n | n
COc1ccccc1C(=O)N1C[C@H]2[C@@H](c3ccccc31)[C@H](CO)N2C(=O)Nc1ccccc1 | n | n | n | x | n | x
Cc1ccc(S(=O)(=O)NC(C(=O)Oc2ccc3ccc(=O)oc3c2)c2ccccc2)cc1 (stereo not given) | x | n | n | n | x | x
Cc1cc(=O)[nH]c(N2CCCNCC2)n1 | x | x | n | n | x | n
CCCOCCOC(=O)c1[nH]c2c(c1C)C(=O)CC(c1cc(OC)ccc1OC)C2 (stereo not given) | n | n | n | n | 9.6 | x
COc1cccc(S(=O)(=O)N(C)C[C@@H]2Oc3cc(C4=CCCC4)ccc3S(=O)(=O)N([C@@H](C)CO)C[C@H]2C)c1 | n | n | n | x | 9.3 | x
COc1ccc(Cc2nnc(N/N=C/c3ccc(O)cc3)[nH]c2=O)cc1OC | x | x | 92 | n | x | n
Cc1ccc(OCCCCn2ccnc2C)c(C)c1 | n | x | n | n | n | 79

Assay outcomes as filed in PubChem.
